Laboratory results: ChEMBL document CHEMBL4359909, “De novo design approaches targeting an envelope protein pocket to identify small molecules against dengue virus” (Eur J Med Chem, 2019)
Values after ≈ are worked out from the molar mass of the structure shown. Active and inactive are the calls of the source. The rule behind the calls is not given here.

Assays:
[1] = Cytotoxicity against human A549 cells assessed as reduction in cell viability after 48 hrs by MTT assay; type: cell-based
[2] = Selectivity index, ratio of CC50 for human A549 or Mesocricetus auratus BHK21 cells to EC50 for antiviral activity against DENV-2 infected in A549or Mesocricetus auratus BHK21 cells; type: toxicity; conditions: read-out: Ratio CC50/EC50
[3] = system: dengue virus type 2; test: Antiviral activity against DENV-2 infected in human A549 or Mesocricetus auratus BHK21 cells preincubated for 30 mins further incubated for 1 hr followed by replacement of fresh medium containing compounds and measured at 8 hrs post infection by renilla luciferase assay; type: functional, organism-based
How it was run: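 Reporter DENV-2 carrying Renilla luciferase, MOI 1. Inoculum preincubated 30 min with compound, left on cells 1 h, then replaced by fresh medium containing compound. Luciferase read at 8 h p.i., reflecting entry and translation of incoming genome. EC50 is the concentration giving a two-fold drop in luciferase versus control; mean of at least two independent experiments.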

[4] = system: Dengue virus; test: Antiviral activity in DENV infected in cells assessed as reduction in intracellular viral RNA level after 48 hrs by RT-PCR analysis
[5] = Half life in mouse plasma at 50 uM measured up to 120 mins by HPLC-MS analysis; type: ADME, cell-free
How it was run: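 Mouse plasma diluted to 80% with PBS, preheated; compound added at 50 μM final from DMSO stock; 37°C shaking, triplicate. Samples at 0–120 min deproteinized with cold acetonitrile plus warfarin internal standard, centrifuged at 4°C, supernatant diluted in methanol:water, HPLC-MS; peak area ratio to internal standard. Enalapril positive control.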

[6] = Solubility in PBS at 1 mg incubated for 24 hrs in shaker and measured after 24 hrs by shake-flask method based UV-VIS-NIR spectrophotometric analysis; type: physicochemical
How it was run: (§1)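 Shake-flask method: 1.0 mg compound in 1 mL PBS (pH 7.4), mixed at 1500 rpm at 37 °C for 24 h, then held at 37 °C for 24 h. Filtered at 0.2 µm and read by UV-VIS-NIR spectrophotometry against a calibration curve. Reported as mean ± SD of two independent experiments run in triplicate.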

[7] = Half life in simulated intestinal fluid at 50 uM measured up to 120 mins at pH 6.8 by HPLC-MS analysis; type: ADME
How it was run: (§2)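 DMSO stock diluted in acetonitrile, added to PBS (pH 7.4), SGF (pH 1.2) or SIF (pH 6.8) at 50 μM final; shaking water bath 37°C, triplicate. Samples at 0–120 min quenched with acetonitrile containing warfarin internal standard, centrifuged, diluted in methanol:water, analysed by HPLC-MS (C18, ESI positive); quantified by peak area ratio to internal standard.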

[8] = Solubility in simulated intestinal fluid at 1 mg incubated for 24 hrs in shaker and measured after 24 hrs by shake-flask method based UV-VIS-NIR spectrophotometric analysis; type: physicochemical
How it was run: as §1, with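 “simulated intestinal fluid” for “PBS”, “6.8),” for “7.4),”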

[9] = Half life in PBS at 50 uM measured up to 120 mins at pH 7.4 by HPLC-MS analysis; type: physicochemical; how it was run: as §2
[10] = Solubility in simulated gastric fluid at 1 mg incubated for 24 hrs in shaker and measured after 24 hrs by shake-flask method based UV-VIS-NIR spectrophotometric analysis; type: physicochemical
How it was run: as §1, with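 “simulated gastric fluid” for “PBS”, “1.2),” for “7.4),”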

[11] = Half life in simulated gastric fluid at 50 uM measured up to 120 mins at pH 1.2 by HPLC-MS analysis; type: ADME; how it was run: as §2
[12] = system: A549; test: Cytotoxicity against human A549 cells at 50 uM after 48 hrs by MTT assay; type: cell-based; conditions: a549, 48 h

SMILES	CC50 at 48 h [1]	selectivity ratio [2]	EC50 [3]	other results
Cc1ccc(-c2ccc(Nc3ccnc(NCCN4CCOCC4)n3)cc2)cc1	10.2 µM	5	1.8 µM	
OCCN1CCN(c2nccc(Nc3ccc(-c4ccccc4)cc3)n2)CC1			19.9 µM	
Cc1ccc(CNc2ccnc(NC3CC(C)(C)NC(C)(C)C3)n2)cc1	15.2 µM	3	4.9 µM	
Cc1ccc(-c2ccc(Nc3ccnc(NC4CC(C)(C)NC(C)(C)C4)n3)cc2)cc1	12 µM	8	1.51 µM	
CC1(C)CC(Nc2nccc(NCc3ccc(F)cc3)n2)CC(C)(C)N1	12.8 µM	7	1.98 µM	
CC1(C)CC(Nc2nccc(Nc3ccc(-c4cccc(Cl)c4)cc3)n2)CC(C)(C)N1	5.1 µM	10	0.54 µM	Activity [4]: Active
Cc1ccc(Nc2ccnc(NCCN3CCOCC3)n2)cc1	> 50 µM	> 2	21.3 µM	
c1ccc(-c2ccc(Nc3ccnc(NCCN4CCCCC4)n3)cc2)cc1				half-life at 50 µM [5]: > 2 h; solubility thermodynamic at 24 h [6]: 32 µg/mL (≈ 85.7 µM); half-life at 50 µM [7]: > 2 h; solubility thermodynamic at 24 h [8]: 324 µg/mL (≈ 867 µM); half-life at 50 µM [9]: > 2 h; solubility thermodynamic at 24 h [10]: 506 µg/mL (≈ 1350 µM); half-life at 50 µM [11]: > 2 h
c1ccc(-c2ccc(Nc3ccnc(NCCN4CCOCC4)n3)cc2)cc1	59 µM	7	8.6 µM	
CN1CCN(c2nccc(Nc3ccc(-c4cccc(Cl)c4)cc3)n2)CC1	15.3 µM	5	2.9 µM	
CN1CCN(c2nccc(Nc3ccc(-c4ccc(Cl)cc4)cc3)n2)CC1	23.5 µM	5	3.3 µM	
Clc1ccc(-c2ccc(Nc3ccnc(NCCN4CCCCC4)n3)cc2)cc1	14.3 µM	13	1.1 µM	
c1ccc(-c2ccc(Nc3ccnc(OCCN4CCOCC4)n3)cc2)cc1			39.7 µM	
Clc1ccc(Nc2ccnc(NCc3cccnc3)n2)cc1			24 µM	
O=C(Nc1ccnc(NCCN2CCOCC2)n1)c1ccc(-c2ccccn2)s1	10.5 µM	4	3.3 µM	
CC1(C)CC(Nc2nccc(Nc3ccc(-c4ccc(Cl)cc4)cc3)n2)CC(C)(C)N1	9.8 µM	54	0.18 µM	Activity [4]: Active
CC1(C)CC(Nc2nccc(Nc3ccc(-c4ccccc4)cc3)n2)CC(C)(C)N1				half-life at 50 µM [5]: > 2 h; solubility thermodynamic at 24 h [6]: 93 µg/mL (≈ 232 µM); half-life at 50 µM [7]: > 2 h; solubility thermodynamic at 24 h [8]: 580 µg/mL (≈ 1440 µM); half-life at 50 µM [9]: > 2 h; solubility thermodynamic at 24 h [10]: 76 µg/mL (≈ 189 µM); half-life at 50 µM [11]: > 2 h
Clc1ccc(/C=N/Nc2ccnc(NCCN3CCOCC3)n2)c(Cl)c1	76.5 µM	8	10.6 µM	
Clc1ccc(-c2ccc(Nc3ccnc(NCc4cccnc4)n3)cc2)cc1	25.7 µM	6	4.1 µM	
OCCN1CCN(c2nccc(Nc3ccc(Cl)cc3)n2)CC1			24 µM	
Cc1ccc(-c2ccc(Nc3ccnc(N4CCN(C)CC4)n3)cc2)cc1	27.7 µM	6	4.9 µM	
CC1(C)CC(Nc2nccc(NCc3ccc(Cl)cc3)n2)CC(C)(C)N1	21.1 µM	12	1.8 µM	
Clc1ccc(CNc2ccnc(NCc3cccnc3)n2)cc1			23.7 µM	
Clc1cccc(-c2ccc(Nc3ccnc(NCc4cccnc4)n3)cc2)c1	18.5 µM	5	3.4 µM	
COc1ccc(CNc2ccnc(NC3CC(C)(C)NC(C)(C)C3)n2)cc1	18.3 µM	2	12.5 µM	
CC1(C)CC(Nc2nccc(Nc3ccc(Cl)cc3)n2)CC(C)(C)N1	18.6 µM	10	1.9 µM	
Clc1ccc(Nc2ccnc(NCCN3CCOCC3)n2)cc1	89.6 µM	4	23.6 µM	Activity [12]: Non-Toxic
